Paper PMC5889851 (ACS chemical biology, 2018)

Columns and labels:
HEK293 cells = assay: Viability testing using trypan blue; type: cell-based, human; conditions: 40 nM, 6 h
Summary of the method: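 HEK293 cells received 0 or 40 nM NAMPT inhibitor for 6 h, then were harvested, rinsed and resuspended in fresh medium. An aliquot of the suspension was scored for viability by trypan blue exclusion.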

[1] = target: T1, SIRT2 in SIRT2 overexpressing HEK293 cells (Homo sapiens, UniProt Q8IXJ6); assay: In situ labeling of SIRT2 with activity-based probe; type: cell-based; conditions: cells treated with FK866 6 h, then 10 μM probe 1; compared to control cells
T1 sequence (Q8IXJ6 1-389): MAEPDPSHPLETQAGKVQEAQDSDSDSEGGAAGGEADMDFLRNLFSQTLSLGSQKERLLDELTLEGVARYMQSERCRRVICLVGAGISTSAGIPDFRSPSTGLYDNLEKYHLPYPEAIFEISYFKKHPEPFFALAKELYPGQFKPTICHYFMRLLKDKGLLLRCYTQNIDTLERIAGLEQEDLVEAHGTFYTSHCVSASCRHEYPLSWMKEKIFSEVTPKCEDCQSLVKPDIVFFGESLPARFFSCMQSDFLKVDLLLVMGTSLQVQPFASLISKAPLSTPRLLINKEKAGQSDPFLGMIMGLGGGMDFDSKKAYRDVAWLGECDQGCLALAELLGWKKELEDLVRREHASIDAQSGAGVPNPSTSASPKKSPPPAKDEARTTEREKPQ
Summary of the method: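 SIRT2-overexpressing HEK293 cells were treated with or without NAMPT inhibitor for 6 h, rinsed three times, and given fresh medium with 10 μM probe. Live cells were irradiated at 365 nm on ice for 1 h, then harvested and lysed. Lysate was click-conjugated to azide-fluor 545, resolved by SDS-PAGE and scanned for fluorescence. SIRT2 protein level was checked by Western blot.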

[2] = system: HEK293 cells overexpressing SIRT2; assay: Cellular NAD+ measurement; type: cell-based, human; conditions: 40 nM, 6 h, vs control cells
Summary of the method: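 SIRT2-overexpressing HEK293 cells got 0 or 40 nM NAMPT inhibitor for 6 h, then were harvested, rinsed and resuspended in fresh medium. Pellets were extracted with ice-cold 7% perchloric acid through three vortex (30 s) and ice sonication (5 min) cycles. Extracts were centrifuged 3 min at RT, and supernatant was neutralised to pH 7 with NaOH and phosphate buffer. NAD⁺ was quantified by cycling assay.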

in situ labeling intensity of SIRT2 by probe 1 [1]: decreased labeling intensity
Structure (SMILES): O=C(/C=C/c1cccnc1)NCCCCC1CCN(C(=O)c2ccccc2)CC1 [FK866]
loss of viability (HEK293 cells): negligible loss of viability | NAD+ depletion [2]: 60%
